Experimental data taken from ChEMBL document CHEMBL1147141, “Potent nonpeptide antagonists of the bradykinin B1 receptor: structure-activity relationship studies with novel diaminochroman carboxamides” (J Med Chem, 2007).

How the values were obtained:
[1] = Oral bioavailability in Sprague-Dawley rat at 10 mg/kg, po; format: ADME, organism-based; settings: in vivo
How it was run: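 Male Sprague-Dawley rats (225-280 g), cannulated and fasted overnight, were dosed by oral gavage at 10 mg/kg in 1% Tween 80, 2% HPMC, prepared 24-48 h before dosing, n = 3. Jugular blood was sampled over 6 or 8 h. Plasma was analysed by LC-MS/MS and parameters derived noncompartmentally.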

[2] = Volume of distribution at steady state in Sprague-Dawley rat at 1 mg/kg, iv; format: ADME, organism-based; parameters: dose 1 mg/kg, route intravenous; settings: in vivo, read-out: Vss
How it was run: (§1)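 Male Sprague-Dawley rats (225-280 g) with femoral and jugular vein cannulae were fasted overnight. They received an i.v. bolus of 1 mg/kg in 100% DMSO, prepared on the dosing day, n = 3. Blood was drawn via jugular cannula over 6 or 8 h into heparin. Plasma was acetonitrile-precipitated and measured by LC-MS/MS (positive MRM). Parameters were noncompartmental and reported with SEM.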

[3] = molecular target: T1, B1 bradykinin receptor (Oryctolagus cuniculus, UniProt P48748); assay: Antagonist activity at rabbit bradykinin B1 receptor; format: functional
T1 sequence (P48748 whole entry): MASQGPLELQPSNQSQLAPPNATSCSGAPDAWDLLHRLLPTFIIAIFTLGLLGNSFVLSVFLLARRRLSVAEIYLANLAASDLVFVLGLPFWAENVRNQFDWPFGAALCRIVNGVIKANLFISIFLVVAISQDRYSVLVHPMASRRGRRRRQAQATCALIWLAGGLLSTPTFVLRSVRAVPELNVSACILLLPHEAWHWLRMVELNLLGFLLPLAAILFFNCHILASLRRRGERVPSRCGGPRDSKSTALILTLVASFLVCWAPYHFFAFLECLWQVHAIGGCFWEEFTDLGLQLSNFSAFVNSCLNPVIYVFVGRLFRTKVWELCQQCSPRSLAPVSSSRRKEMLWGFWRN

[4] = tested on: Oryctolagus cuniculus; assay: Reduction of DAK10-induced hypotension in subcutaneously dosed New Zealand rabbit blood pressure model; format: functional, organism-based
How it was run: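 New Zealand white rabbits (2.0-3.0 kg, n = 1/dose) were given LPS 25 µg/kg i.v. 5 h before the study to induce B1 receptors. Under anesthesia, both carotids were catheterized to record mean arterial pressure and to give DAK. Baseline was set by two i.v. bolus injections of 1 µg DAK. Antagonist was then given s.c. (1, 2, 4, 10 or 20 mpk). At 30 and 75 min, blood was drawn for plasma levels and the DAK response was re-measured, expressed as % hypotensive response.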

[5] = tested on: Oryctolagus cuniculus; assay: Antinociceptive effect in subcutaneously dosed New Zealand rabbit assessed as reversal of carrageenan-induced hyperalgesia administered 2 hrs after carrageenan challenge; format: functional, organism-based
How it was run: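 Male New Zealand white rabbits (500-700 g), right hind paw injected with lambda carrageenan (3% in saline, 200 µL). Three punctate mechanical withdrawal readings were taken before and at 3 h post-carrageenan. Antagonist was given s.c. at 1 mL/kg, at 2 h (20% Captisol vehicle) or 2.5 h (PBS vehicle, peptide) post-carrageenan. Post minus pre threshold gave a difference score, converted to %MPE with the vehicle group as Emin and 0 as Emax. Analysed by one-factor ANOVA and Dunnett's test.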

[6] = Clearance in Sprague-Dawley rat at 1 mg/kg, iv; format: ADME, organism-based; parameters: dose 1 mg/kg, route intravenous; settings: in vivo; how it was run: as §1
[7] = Half life in Sprague-Dawley rat at 1 mg/kg, iv; format: ADME, organism-based; parameters: dose 1 mg/kg, route intravenous; settings: in vivo; how it was run: as §1
[8] = Metabolic stability in rat liver microsomes; format: ADME, Microsome; settings: read-out: Stability
[9] = molecular target: T2, B1 bradykinin receptor (Rattus norvegicus, UniProt P97583); assay: Antagonist activity at rat bradykinin B1 receptor; format: functional
T2 sequence (P97583 whole entry): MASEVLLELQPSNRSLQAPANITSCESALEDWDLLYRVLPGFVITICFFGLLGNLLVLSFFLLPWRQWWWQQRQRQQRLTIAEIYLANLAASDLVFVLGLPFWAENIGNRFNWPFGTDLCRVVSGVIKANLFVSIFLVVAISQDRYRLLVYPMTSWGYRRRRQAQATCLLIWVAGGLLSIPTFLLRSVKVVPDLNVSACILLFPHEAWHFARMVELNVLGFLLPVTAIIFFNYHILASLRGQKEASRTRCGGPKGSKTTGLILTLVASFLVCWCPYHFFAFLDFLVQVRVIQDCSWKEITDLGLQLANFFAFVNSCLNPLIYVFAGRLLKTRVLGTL

[10] = Oral bioavailability in Sprague-Dawley rat at 3 mg/kg, po; format: ADME, organism-based; settings: in vivo
[11] = Metabolic stability in human liver microsomes; format: ADME, Microsome; settings: read-out: Stability

| bioavailability [1] [%] | Vd [2] [L/kg] | IC50 [3] | clearance [6] [L/h/kg] | half-life [7] [h] | microsomal CLint [8] [µL/min/mg] | Ki [9] | bioavailability [10] [%] | microsomal CLint [11] [µL/min/mg] | SMILES | Activity [4] | Activity [5] |
| --- | --- | --- | --- | --- | --- | --- | --- | --- | --- | --- | --- |
| 13 | 4.64 | 0.0104 µM (antagonist) | 1.49 | 2.5 | 216 | 0.127 µM (antagonist) |  |  | O=C(C[C@@H](NS(=O)(=O)c1cccc(C(F)(F)F)c1)c1ccc(F)cc1)N[C@@H]1CCOc2cc(CN3CCCCC3)ccc21 | Dose-dependent effect | Dose-dependent effect |
|  |  |  | 5.05 |  | 390 |  | 4 | 688 | O=C(C[C@@H](NS(=O)(=O)c1ccc2ccccc2c1)c1ccccc1)N[C@@H]1CCOc2cc(CN3CCCCC3)ccc21 |  |  |
